NadD inh – blocks S. aureus nicotinate mononucleotide adenylyltransferase | inhibition, % at 20 µM | AID 602399 | 360,000 compounds, 0.78% hits | purified NadD enzyme, colorimetric absorbance read-out; in the data active = inhibition above about 26%
STEP inh – STEP (human) phosphatase inhibition; 360,000 compounds, 0.25% hits; recombinant STEP, OMFP fluorogenic substrate, fluorescence; inhibition, % at 20 µM; P54829;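 active = inhibition at 20 µM, scaled per plate between control wells, above about 37%, limit read from the data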;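 also: 0% = DMSO with enzyme and substrate and 100% = substrate only without enzyme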
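System: STEP phosphatase, cell-free reaction; Buffer or medium: Bis-Tris pH 6.0 buffer with DTT, detergent; Incubation: 20 min at room temperature, dark; Measured by: fluorescence, 480/540 nm.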
DNMT1 block – DNMT1 (human) enzyme inhibition | P26358 | DNMT1 molecular beacon, Hinp1I cleavage, fluorescence | inhibition (reported as % activation of signal), % at 10 µM | 360,000 compounds, 0.83% hits | AID 588458; in the data active = inhibition above about 50%
SUMO1-SIM PPI – SUMO1-SIM interaction modulation | 360,000 compounds, 0.33% hits | inhibition, % at 20 µM | AID 602429 | SUMO1 binding to a labelled peptide, TR-FRET, 1 h; in the data active = inhibition above about 37%
Target sequence (P63165 whole entry, looked up): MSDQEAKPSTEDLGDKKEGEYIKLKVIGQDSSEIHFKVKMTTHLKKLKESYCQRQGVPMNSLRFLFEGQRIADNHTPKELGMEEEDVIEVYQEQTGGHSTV
Scp1 inh – Scp-1 (human) phosphatase inhibition; Q9GZU7; Recombinant Scp1, phosphopeptide, malachite green phosphate absorbance; inhibition, % at 20 µM; 340,000 compounds, 0.88% hits; AID 493091;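 active = inhibition above about 50% at 20 µM, limit read from the data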;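 also: plate controls were DMSO wells with enzyme for no effect and wells lacking enzyme for full effect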
Target sequence (Q9GZU7 76-261 limits assumed): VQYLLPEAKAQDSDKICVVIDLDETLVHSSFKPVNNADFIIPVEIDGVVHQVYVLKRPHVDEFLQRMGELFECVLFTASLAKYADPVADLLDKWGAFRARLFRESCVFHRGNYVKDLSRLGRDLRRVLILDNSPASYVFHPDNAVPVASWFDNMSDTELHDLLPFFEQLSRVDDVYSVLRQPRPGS
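System: SCP-1 catalytic domain; Reagent: Phospho 17-mer peptide substrate; Doses: one concentration, 20 µM, with 1.0% DMSO; Incubation: 45 min room-temperature reaction, 5 min colour, 30 min stabiliser; Signal: Phosphate-binding colour reagent, absorbance read at 630 nm.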
LMPTP block – blocks human LMPTP phosphatase. P24666. recombinant LMPTP-A, OMFP fluorogenic substrate, fluorescence intensity. inhibition, % at 20 µM. 360,000 compounds, 0.22% hits. AID 651560;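 active = compounds that cut the enzyme signal by at least half of the control window in the single-dose screen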;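 also: plate controls were DMSO wells with enzyme plus substrate for no effect and substrate without enzyme for full effect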
Target sequence (P24666 whole entry, looked up): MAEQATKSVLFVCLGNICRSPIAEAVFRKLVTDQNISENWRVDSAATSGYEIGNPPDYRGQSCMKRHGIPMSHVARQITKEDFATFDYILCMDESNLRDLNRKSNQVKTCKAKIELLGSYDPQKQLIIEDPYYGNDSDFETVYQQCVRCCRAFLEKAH
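Assay system: LMPTP-A, protein tyrosine phosphatase of low molecular weight / Medium: pH 6.0 Bis-Tris buffer with DTT and Triton X-100 / Schedule: 50 min enzyme reaction at room temperature, protected from light / Measured by: endpoint fluorescence intensity from OMFP dephosphorylation / Read-out basis: % inhibition relative to no-enzyme and uninhibited control wells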
Scp-1 conf – confirmation of human Scp-1 phosphatase inhibitors; 2,500 compounds, 61% hits; shares compounds with Scp1 inh; AID 540281; inhibition, % at 20 µM; recombinant SCP-1 catalytic domain, phosphate release, malachite green absorbance;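 also: plate controls were DMSO with enzyme for no effect and buffer wells lacking enzyme for full effect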
Scp-1 MG ctr – colorimetric interference in Scp-1 counter-screen; shares compounds with Scp1 inh; apparent inhibition (interference), % at 20 µM; 2,500 tested, under 10 active; AID 540313; Colorimetric interference counterscreen, malachite green absorbance 630 nm;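 also: compounds added after enzyme reaction finished so only phosphate colour detection is probed; plate controls were DMSO wells with completed Scp-1 reaction for no effect and substrate wells lacking enzyme for full effect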
Scp-1 Tm shift – binds human Scp-1, shifting its melting temperature. shares compounds with Scp1 inh. thermal shift relative to vanadate control, % at 40 µM. Recombinant SCP1, Sypro Orange thermal shift Tm. 1,500 compounds, 25% hits;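 active = substances whose mean melting-temperature shift, as a percentage of the reference inhibitor's shift, reaches about 5.3%, limit read from the data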;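 also: 0% = Tm of DMSO wells and 100% = Tm with sodium orthovanadate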
* = called active by the depositor. Rows were chosen to be rich in hits. Some 2.3% of all compounds tested hit in one or more screens of this group.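 The calls were made as follows, unless noted: active = inhibition of at least 30% at 20 µM; inactive = the rest.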

Results for CSCCC(NS(=O)(=O)c1ccc2c(c1)oc(=O)n2C)C(=O)NC1CCC(C)CC1 (centres undefined) ?
NadD inh: -3; STEP inh: 0; DNMT1 block: -2; SUMO1-SIM PPI: 8; Scp1 inh: -22; LMPTP block: -1; Scp-1 conf: 4; Scp-1 MG ctr: -6

What do the screens show for `Cc1ccc(S(=O)(=O)Nc2ccc(Oc3cccnc3)nc2)cc1`?
NadD inh: 5; STEP inh: 1; DNMT1 block: 2; SUMO1-SIM PPI: 1; Scp1 inh: 4; LMPTP block: -1

How did Cc1cccc(CNS(=O)(=O)c2csc(C(N)=O)c2)c1 do in these assays?
NadD inh: 2; STEP inh: -5; DNMT1 block: 1; SUMO1-SIM PPI: 8; Scp1 inh: -11; LMPTP block: -2; Scp-1 conf: -9; Scp-1 MG ctr: -12

How did Cc1ccc(NC(=O)COc2ccc(/C=N/NC(=O)CSCc3ccccc3)cc2)cc1 do in these assays?
NadD inh: -1; STEP inh: -1; DNMT1 block: 2; SUMO1-SIM PPI: 0; Scp1 inh: 85*; LMPTP block: 0; Scp-1 conf: 70*; Scp-1 MG ctr: -14; Scp-1 Tm shift: -5

Results for S=c1[nH]nc(-c2cccs2)n1/N=C/c1cn(-c2ccccc2)nc1-c1cccs1 ?
NadD inh: 28; STEP inh: -1; DNMT1 block: -13; SUMO1-SIM PPI: 7; Scp1 inh: -9; LMPTP block: 3

How did COc1ccc(-c2ccc(-c3noc(-c4ccco4)n3)c(OC)n2)cc1 do in these assays?
NadD inh: 7; STEP inh: -1; DNMT1 block: 0; SUMO1-SIM PPI: 3; Scp1 inh: -4; LMPTP block: 1

How did CC(C)C[C@H]1CN([C@@H](Cc2ccccc2)CN2CCC[C@@H]2CN2C(=O)C(=O)NC[C@@H]2Cc2ccc(O)cc2)C(=O)C(=O)N1CC1CCCCCC1 do in these assays?
NadD inh: 12; STEP inh: 4; DNMT1 block: 12; SUMO1-SIM PPI: 12; LMPTP block: 2

Results for O=C(Cn1cc(S(=O)(=O)Cc2ccccc2F)c2ccccc21)N1CCOCC1 ?
NadD inh: 6; STEP inh: -1; DNMT1 block: 2; SUMO1-SIM PPI: -4; Scp1 inh: -1; LMPTP block: 1

Results for CC(=O)Oc1cccc2c1C(=O)c1c(OC(C)=O)cc(C(=O)O)cc1C2=O ?
NadD inh: -2; STEP inh: -1; DNMT1 block: -19; SUMO1-SIM PPI: -17; Scp1 inh: -6; LMPTP block: 1

Results for Cc1csc(NC(=O)COCC(=O)O)c1-c1nc2ccccc2s1 ?
NadD inh: 1; STEP inh: 8; DNMT1 block: 6; SUMO1-SIM PPI: 10; Scp1 inh: 33; LMPTP block: 1

What do the screens show for `CS(=O)(=O)NCCSCc1ccco1`?
NadD inh: 5; STEP inh: -2; DNMT1 block: 13; SUMO1-SIM PPI: 0; Scp1 inh: 98*; LMPTP block: 0; Scp-1 conf: 64*; Scp-1 MG ctr: -15; Scp-1 Tm shift: -5

How did Cc1cccc(NC(=O)CN2C(=O)S/C(=C\c3cccn3-c3cccc(C(=O)O)c3)C2=O)c1 do in these assays?
NadD inh: 20; STEP inh: 11; DNMT1 block: 26; SUMO1-SIM PPI: -6; Scp1 inh: 70*; LMPTP block: 4; Scp-1 conf: 71*; Scp-1 MG ctr: -6; Scp-1 Tm shift: 11*

What do the screens show for `CCOc1ccc(-c2nn(-c3ccccc3)cc2/C=C2\SC(=S)N(Cc3ccco3)C2=O)cc1`?
NadD inh: 9; STEP inh: 5; DNMT1 block: 14; SUMO1-SIM PPI: 1; Scp1 inh: 1; LMPTP block: 0

How did O=C(N/N=C/c1cc([N+](=O)[O-])ccc1Cl)c1ccc2nc[nH]c2c1 do in these assays?
NadD inh: -2; STEP inh: 2; DNMT1 block: 3; SUMO1-SIM PPI: 19; Scp1 inh: 55*; LMPTP block: -1; Scp-1 conf: 28; Scp-1 MG ctr: -2

How did Cc1ccc(CNC(=S)NC2CCCCC2)cc1 do in these assays?
NadD inh: 7; STEP inh: 0; DNMT1 block: 2; SUMO1-SIM PPI: -8; Scp1 inh: 4; LMPTP block: 0

Results for O=C(c1nc2ccc(Cl)cn2c1CN1CCCC1)N1CCc2ccccc2C1 ?
NadD inh: 14; STEP inh: -1; DNMT1 block: 14; SUMO1-SIM PPI: 8; Scp1 inh: 52*; LMPTP block: 8; Scp-1 conf: 36*; Scp-1 MG ctr: -3; Scp-1 Tm shift: 5

Results for O=C(CCCC(=O)Nc1cccc(Br)c1)N/N=C/c1cc([N+](=O)[O-])ccc1O ?
NadD inh: 1; STEP inh: -2; DNMT1 block: 1; SUMO1-SIM PPI: -21; Scp1 inh: 56*; LMPTP block: 2; Scp-1 conf: 67*; Scp-1 MG ctr: -10; Scp-1 Tm shift: 7.4*

What do the screens show for `O=C(N/N=C/c1ccco1)c1ccc(NC(=O)c2ccc(Cl)cc2)cc1`?
NadD inh: 15; STEP inh: 10; DNMT1 block: 36; SUMO1-SIM PPI: 5; Scp1 inh: 77*; LMPTP block: 63*; Scp-1 conf: 40*; Scp-1 MG ctr: -6; Scp-1 Tm shift: 0

How did O=C(NC1CCSC1=O)c1cccc(C(=O)NC2CCSC2=O)c1 (centres undefined) do in these assays?
NadD inh: 11; STEP inh: 0; DNMT1 block: 3; SUMO1-SIM PPI: 1; Scp1 inh: 95*; LMPTP block: 8; Scp-1 conf: 65*; Scp-1 MG ctr: -18; Scp-1 Tm shift: 3

Results for CC(C)CC(NC(=O)C1CCCCC1)C(=O)NC(C)c1ccccc1 (centres undefined) ?
NadD inh: -1; STEP inh: 1; DNMT1 block: 4; SUMO1-SIM PPI: 2; Scp1 inh: -2; LMPTP block: -2

Results for CCNc1nc(NCC)n2c(SCC(=O)Nc3ccc(F)cc3)nnc2n1 ?
NadD inh: -2; STEP inh: 7; DNMT1 block: 55*; SUMO1-SIM PPI: 11; Scp1 inh: 54*; LMPTP block: 0; Scp-1 conf: 55*; Scp-1 MG ctr: -7; Scp-1 Tm shift: -20

Bioassay records as filed in PubChem.
